Results as given in ChEMBL document CHEMBL1132171, “Synthesis and antitumor activity of novel thioester derivatives of leinamycin” (J Med Chem, 1999).

Tests used:
HeLa = assay: In vitro antiproliferative activity against HeLa S3 cells; type: functional, cell-based; conditions: Homo sapiens
In short: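 HeLa S3 cells precultured 24 h in 96-well plates, then exposed to compound for 72 h. Growth inhibition read on day 4 by neutral red dye uptake.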

[1] = Half-life determined by HPLC ([…]); type: ADME
In short: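 Stability read by HPLC at 330 nm. Compound at 20 μg/mL in pH 7 phosphate buffer/acetonitrile (4:1), 37 °C, half-life derived.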

Mus musculus [2] = assay: Optimal dose for in vivo antitumor activity against sarcoma 180 infected mice; type: functional
In short: (§1)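 ddY mice given sarcoma 180 cells in the axillary region on day 0. Single iv dose on day 1. Tumor volume expressed as treated/control ratio. Optimal dose reported.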

Mus musculus [3] = assay: In vivo antitumor activity against sarcoma 180 infected mice was determined as treated versus control of tumor volume; type: functional; in short: as §1

IC50 (HeLa) [nM] | half-life [1] [h] | SMILES | OD (Mus musculus [2]) [mg/kg] | T/C (Mus musculus [3])
1300 | > 24 | CCOC(=O)CSC(=O)[C@](C)(O)[C@@]12CC/C(C)=C/[C@@H](O)C(=O)/C=C/C=Cc3csc(n3)[C@@H](C)N(C(=O)C1)[S+]2[O-] (stereo not given in full) | 16 | 0.98
3.9 | 24 | CC(=O)O[C@@H]1/C=C(\C)CC[C@]2([C@@](C)(O)C(=O)SCc3oc(=O)oc3C)CC(=O)N([C@H](C)c3nc(cs3)C=C/C=C/C1=O)[S+]2[O-] (stereo not given in full) | 2 | 0.38
1.4 | 18 | COC1(O[C@@H]2/C=C(\C)CC[C@]3([C@@](C)(O)C(=O)SCc4oc(=O)oc4C)CC(=O)N([C@H](C)c4nc(cs4)/C=C/C=C/C2=O)[S+]3[O-])CCOCC1 (stereo not given in full) | 8 | 0.25
0.17 | 24 | COCO[C@@H]1/C=C(\C)CC[C@]2([C@@](C)(O)C(=O)SCc3oc(=O)oc3C)CC(=O)N([C@H](C)c3nc(cs3)C=C/C=C/C1=O)[S+]2[O-] (stereo not given in full) | 2 | 0.58

Continued, compound first:

SMILES | IC50 (HeLa) [nM] | half-life [1] [h] | OD (Mus musculus [2]) [mg/kg] | T/C (Mus musculus [3])
C/C1=C\[C@@H](O)C(=O)/C=C/C=Cc2csc(n2)[C@@H](C)N2C(=O)C[C@@]([C@@](C)(O)C(=O)SCc3oc(=O)oc3C)(CC1)[S+]2[O-] (stereo not given in full) | 4.6 | 16 | 2 | 0.67
CSC(=O)[C@](C)(O)[C@@]12CC/C(C)=C/[C@@H](O)C(=O)/C=C/C=Cc3csc(n3)[C@@H](C)N(C(=O)C1)[S+]2[O-] (stereo not given in full) | 830 | 18 | 16 | 0.94
C/C1=C\[C@@H](O[C@H]2CCCCO2)C(=O)/C=C/C=C/c2csc(n2)[C@@H](C)N2C(=O)C[C@@]([C@@](C)(O)C(=O)SCc3oc(=O)oc3C)(CC1)[S+]2[O-] (stereo not given in full) | 2.4 | 30 | 8 | 0.63
C/C1=C\[C@@H](O[C@@H]2CCCCO2)C(=O)/C=C/C=C/c2csc(n2)[C@@H](C)N2C(=O)C[C@@]([C@@](C)(O)C(=O)SCc3oc(=O)oc3C)(CC1)[S+]2[O-] (stereo not given in full) | 0.67 | 30 | 8 | 0.26
C/C1=C\[C@@H](O)C(=O)/C=C/C=C\c2csc(n2)[C@@H](C)NC(=O)C[C@@]2(CC1)[S+]([O-])SC(=O)[C@]2(C)O (stereo not given in full) [LEINAMYCIN] | – | 6 | 2 | 0.49
